From PubChem BioAssay
CASP6 VEID inh – inhibitors of human caspase-6. P55212. AID 686996. purified caspase-6, Z-VEID-R110 cleavage fluorescence. inhibition, % at 12.5 µM. 350,000 tested, 0.53% active;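 active means mean inhibition across replicates at least about 35%, with every replicate also reaching that limit, limit read from the data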;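 further: 0% = median of neutral control wells and 100% = no fluorescence left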
NS3 helicase inh – inhibitors of Hepatitis C virus NS3 helicase; inhibition, % at 10.9 µM; 290,000 tested, 0.56% active; NS3 helicase DNA unwinding, Cy5 molecular beacon fluorescence;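 active means inhibition above the mean of all tested compounds plus 3 SD, set per campaign, cut at about 35% in these data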;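 further: 0% = DMSO wells and 100% = thioflavine S control wells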
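Assay system – hepatitis C virus NS3 helicase domain fragment enzyme · Buffer or medium – MOPS pH 6.5, MgCl2, DTT, Tween20, BSA · Reagent – Cy5/quencher beacon DNA duplex and ATP to start · Compound – single 10.9 µM dose · Timing – 1 h at 25 °C · Technique – Cy5 beacon fluorescence read at start and 1 h · Measure – % inhibition of unwinding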
DNMT1 inh – blocks human DNA methyltransferase DNMT1; P26358; DNMT1 molecular beacon, Hinp1I cleavage, fluorescence; inhibition (reported as % activation of signal), % at 10 µM; 360,000 tested, 0.83% active
NSD2 HMT inh – blocks human histone methyltransferase NSD2; 310,000 tested, 0.54% active; NSD2 peptide methylation, AlphaScreen, 120 min; inhibition, % at 12.5 µM; O96028
Target sequence (O96028 whole entry, looked up): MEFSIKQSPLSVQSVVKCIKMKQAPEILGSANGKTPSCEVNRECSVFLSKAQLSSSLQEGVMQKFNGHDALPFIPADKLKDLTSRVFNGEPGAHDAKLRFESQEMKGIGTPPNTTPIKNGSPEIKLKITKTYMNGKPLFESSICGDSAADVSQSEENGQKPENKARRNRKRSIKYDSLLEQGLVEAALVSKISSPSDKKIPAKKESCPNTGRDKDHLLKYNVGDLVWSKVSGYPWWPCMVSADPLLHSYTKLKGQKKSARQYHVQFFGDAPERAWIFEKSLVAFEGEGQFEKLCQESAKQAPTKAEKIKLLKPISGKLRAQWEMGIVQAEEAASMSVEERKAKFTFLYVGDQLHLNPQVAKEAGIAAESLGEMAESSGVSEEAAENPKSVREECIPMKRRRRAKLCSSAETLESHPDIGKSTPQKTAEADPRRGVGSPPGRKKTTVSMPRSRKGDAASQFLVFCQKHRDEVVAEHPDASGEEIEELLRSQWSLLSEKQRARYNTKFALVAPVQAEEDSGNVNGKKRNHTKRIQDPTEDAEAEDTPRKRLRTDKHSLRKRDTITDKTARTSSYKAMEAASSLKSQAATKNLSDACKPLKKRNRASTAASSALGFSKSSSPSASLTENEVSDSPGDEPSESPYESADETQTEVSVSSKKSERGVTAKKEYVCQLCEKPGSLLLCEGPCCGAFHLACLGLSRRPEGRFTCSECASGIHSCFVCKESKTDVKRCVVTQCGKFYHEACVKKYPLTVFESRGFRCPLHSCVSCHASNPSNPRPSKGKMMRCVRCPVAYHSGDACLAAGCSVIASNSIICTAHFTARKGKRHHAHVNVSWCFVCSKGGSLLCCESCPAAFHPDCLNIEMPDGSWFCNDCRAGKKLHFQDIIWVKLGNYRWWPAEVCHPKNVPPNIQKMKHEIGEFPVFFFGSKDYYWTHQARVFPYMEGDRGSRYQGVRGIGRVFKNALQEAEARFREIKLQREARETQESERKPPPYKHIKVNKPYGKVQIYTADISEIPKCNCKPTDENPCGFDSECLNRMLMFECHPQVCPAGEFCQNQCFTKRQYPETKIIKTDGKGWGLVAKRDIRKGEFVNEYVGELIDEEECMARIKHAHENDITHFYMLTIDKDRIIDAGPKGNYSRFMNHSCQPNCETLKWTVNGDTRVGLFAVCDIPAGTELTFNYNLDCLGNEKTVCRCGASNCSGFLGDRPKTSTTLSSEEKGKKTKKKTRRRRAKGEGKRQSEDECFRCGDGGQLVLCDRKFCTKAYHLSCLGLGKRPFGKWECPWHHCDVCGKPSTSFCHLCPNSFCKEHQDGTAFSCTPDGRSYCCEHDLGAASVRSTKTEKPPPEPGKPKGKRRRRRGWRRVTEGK
NS3 hel confirm – confirmation of Hepatitis C virus NS3 helicase inhibitors; shares compounds with NS3 helicase inh; NS3 helicase DNA unwinding, Cy5 molecular beacon fluorescence; inhibition, % at 10.9 µM; 1,600 tested, 31% active; AID 1943;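 active means inhibition above the mean of all tested compounds plus 3 SD, cutoff set per campaign, cut at about 36% in these data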
FID counter trip – displaces DNA intercalator in HCV helicase counter-screen. 1,600 tested, 4% active. inhibition, % at 7.9 µM. DNA fluorescent intercalator displacement, fluorescence. shares compounds with NS3 helicase inh; in the data active means inhibition above about 37%;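 further: 0% = vehicle and 100% = reference compound; higher means more displacement of ethidium bromide from the DNA hairpin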
DNA FID DR – counter-screen for HCV NS3 helicase inhibitors: DNA intercalator displacement dose response. shares compounds with NS3 helicase inh. IC50, µM. fluorescent intercalator displacement from DNA, fluorescence. AID 2172. 120 tested, under 10 active; call rule not given here
* marks the source's active call; other numbers are inactive results. A selection: hits, their analogues and other compounds. The true share with any hit is near 1.5%. Unless noted, no stated cut-off is given here; in the data, active means inhibition above about 50%; inactive means the rest.

What do the screens show for `COc1ccccc1C(NC(C)=O)c1cc(Cl)c2cccnc2c1O` (stereo not drawn)?
CASP6 VEID inh: -3.0; NS3 helicase inh: 40.3*; DNMT1 inh: -0.9; NSD2 HMT inh: -3.0; NS3 hel confirm: -8.0; FID counter trip: -4.0

What do the screens show for `CN1C(=O)c2cccc3c(Cl)ccc(c23)C1=O`?
NS3 helicase inh: 7.4; DNMT1 inh: 20.2; NSD2 HMT inh: 5.4

What do the screens show for `CCc1cc(=O)oc2c3c(cc(OCC(=O)NC4CC4)c12)OC(C)(C)CC3`?
CASP6 VEID inh: -4.0; NS3 helicase inh: 42.0*; DNMT1 inh: -3.6; NS3 hel confirm: -8.1; FID counter trip: -37.2

Results for C/C=C/c1ccc([C@@H]2[C@H](CO)N(Cc3cccc(F)c3)C23CN(C(=O)CC)C3)cc1 ?
CASP6 VEID inh: 4.2

How did Cc1cccc(NC(=O)COC(=O)c2c(-c3ccccc3)noc2C)c1 do in these assays?
CASP6 VEID inh: 5.6; DNMT1 inh: 0.7; NSD2 HMT inh: -3.4

What do the screens show for `C[C@@H]1CN([C@@H](C)CO)S(=O)(=O)c2ccc(-c3ccccc3F)cc2O[C@H]1CN(C)Cc1cccnc1`?
CASP6 VEID inh: 0.4

How did O=C(N/N=C1/CC2CCC1C2)c1cc2ccccc2cc1O (stereo not drawn) do in these assays?
CASP6 VEID inh: 1.5; NS3 helicase inh: 49.1*; DNMT1 inh: 1.3; NSD2 HMT inh: 3.5; NS3 hel confirm: 1.1; FID counter trip: -7.8

What do the screens show for `Cc1[nH]c2ccccc2c1N=Nc1ccccc1C(=O)O`?
CASP6 VEID inh: 11.0; NS3 helicase inh: 44.0*; DNMT1 inh: 10.6; NSD2 HMT inh: 9.3; NS3 hel confirm: 5.5; FID counter trip: 13.1

Results for Cn1cccc1CC(=O)N/N=C/c1ccc(Cl)cc1 ?
CASP6 VEID inh: 7.1; NS3 helicase inh: -0.4; DNMT1 inh: -7.1; NSD2 HMT inh: 4.3

What do the screens show for `C[C@@H]1CN([C@@H](C)CO)C(=O)Cc2cc(NC(=O)CCN3CCOCC3)ccc2O[C@H]1CN(C)S(=O)(=O)c1cccs1`?
CASP6 VEID inh: -2.2

How did Cc1ccc(S(=O)(=O)N(C(=O)c2ccco2)c2cc3sc(=O)oc3c3ccccc23)cc1 do in these assays?
NS3 helicase inh: 40.4*; DNMT1 inh: 16.4; NSD2 HMT inh: 15.9; NS3 hel confirm: -8.4; FID counter trip: -3.2

How did CC(C)CSC1=NSC2=NC(=O)/C(=C\c3ccccc3)C(=N)N12 do in these assays?
CASP6 VEID inh: 8.9; NS3 helicase inh: 43.4*; DNMT1 inh: 1.4; NSD2 HMT inh: 10.2; NS3 hel confirm: 68.5*; FID counter trip: 8.1

What do the screens show for `C[C@H](CO)N1C[C@H](C)[C@@H](CN(C)Cc2ccc(C(=O)Nc3ccccc3N)cc2)Oc2ccc(NS(=O)(=O)c3cccs3)cc2CC1=O`?
CASP6 VEID inh: -0.6

How did C[C@@H]1CN([C@H](C)CO)C(=O)Cc2cc(NS(=O)(=O)c3cccs3)ccc2O[C@@H]1CN(C)C(=O)NC1CCCCC1 do in these assays?
CASP6 VEID inh: 0.7

How did CCn1cc(S(=O)(=O)Nc2cc(F)ccc2C)cn1 do in these assays?
CASP6 VEID inh: -0.4; NS3 helicase inh: 58.7*; DNMT1 inh: 3.2; NSD2 HMT inh: 0.8; NS3 hel confirm: -2.0; FID counter trip: -0.9

How did Cc1ccc(CN2C(=O)CCC2C(=O)NCc2ccc(F)cc2)cc1 (stereo not drawn) do in these assays?
NS3 helicase inh: -1.2; DNMT1 inh: -0.4; NSD2 HMT inh: -6.2

Results for O=C(CSc1nc(C2CC2)nc2c1cnn2-c1ccccc1)Nc1c[nH]c(=O)[nH]c1=O ?
CASP6 VEID inh: 1.1; NS3 helicase inh: -15.2; DNMT1 inh: 27.4; NSD2 HMT inh: 1.5

What do the screens show for `O=C(NCc1ccc(F)cc1)[C@@H]1[C@@H](CO)[C@@H]2Cn3c(cccc3=O)[C@@H]2N1CCC(F)(F)F`?
CASP6 VEID inh: -0.4

Results for Cn1cccc1CC(=O)NNC(=S)Nc1ccccc1Cl ?
CASP6 VEID inh: 6.3; NS3 helicase inh: 45.6*; DNMT1 inh: -5.9; NS3 hel confirm: -9.1; FID counter trip: 13.0

What do the screens show for `COc1ccc(NC(=O)CCC(=O)c2ccc(-c3ccccc3)cc2)cc1`?
NS3 helicase inh: 4.6; DNMT1 inh: 8.4; NSD2 HMT inh: 0.4

Results for CN1c2ccc(-c3ccccc3)cc2[C@@H]2[C@@H](CCN2C(=O)c2ccccc2)[C@@H]1CO ?
CASP6 VEID inh: 3.7

Results for COc1cccc(C(=O)Nc2nnc(S(=O)(=O)Nc3cccc(C)c3)s2)c1 ?
CASP6 VEID inh: 3.5; NS3 helicase inh: 45.7*; DNMT1 inh: -0.5; NS3 hel confirm: 19.0; FID counter trip: 11.5

Results for COc1ccc2nc3oc(C(=O)Nc4ccc(OC)c(OC)c4)cc3cc2c1 ?
NS3 helicase inh: 0.3; DNMT1 inh: -6.2; NSD2 HMT inh: -1.8

Results for Cc1nc2ccccc2c2ncccc12 ?
CASP6 VEID inh: -2.5; NS3 helicase inh: 2.8; DNMT1 inh: 6.5; NSD2 HMT inh: 0.4

Results for O=C(NCCO)Nc1ccc2nc(-c3ccco3)c(-c3ccco3)nc2c1 ?
NS3 helicase inh: 56.9*; NS3 hel confirm: 67.1*; FID counter trip: 37.5*

Results for COc1ccc(-c2cc(C(=O)Nc3ccc(O)cc3)c3ccccc3n2)cc1OC ?
CASP6 VEID inh: 1.8; NS3 helicase inh: 44.9*; DNMT1 inh: -4.5; NSD2 HMT inh: -0.1; NS3 hel confirm: -4.0; FID counter trip: -23.8

What do the screens show for `C[C@H](CO)N1C[C@H](C)[C@H](CN(C)S(=O)(=O)c2ccc(Cl)cc2)OCCCC[C@H](C)Oc2ccc(NC(=O)NC3CCCCC3)cc2C1=O`?
CASP6 VEID inh: -0.8

Results for CN(C)c1ccc(NC(=O)C2C3C=CC(C3)C2C(=O)O)cc1 (stereo not drawn) ?
CASP6 VEID inh: 41.6*; NS3 helicase inh: 55.7*; DNMT1 inh: -5.5; NS3 hel confirm: 30.1; FID counter trip: 14.3

Results for COc1ccc(CCNC(=O)/C=C/c2ccco2)cc1OC ?
CASP6 VEID inh: 3.0; NS3 helicase inh: 10.6; DNMT1 inh: 1.6; NSD2 HMT inh: 1.5

How did C[C@@H]1CN([C@@H](C)CO)C(=O)c2cc(/C=C/c3ccccc3)cnc2O[C@H]1CN(C)C(=O)c1cnccn1 do in these assays?
CASP6 VEID inh: -3.7

How did Cc1ccc(C(=O)O)cc1-c1ccc(/C=C2\SC(=O)N(CC(=O)Nc3ccccc3)C2=O)o1 do in these assays?
CASP6 VEID inh: 35.2*; NS3 helicase inh: 38.5*; DNMT1 inh: 67.2*; NSD2 HMT inh: 18.6; NS3 hel confirm: 77.6*; FID counter trip: 1.6; DNA FID DR: >79.4

Results for Cc1ccc(O)c(-c2cc(-c3ccccc3[N+](=O)[O-])[nH]n2)c1 ?
NS3 helicase inh: -12.2; DNMT1 inh: -9.3; NSD2 HMT inh: 3.0

What do the screens show for `COc1ccc(/C=C/C(=O)OCc2cc(=O)n3c(n2)sc2ccccc23)cc1`?
NS3 helicase inh: 2.0; DNMT1 inh: 6.1; NSD2 HMT inh: 36.2
